Source: PMC11636628 (Journal of receptor and signal transduction research, 2024)

Tests used:
[1] = biological target: T1, rat CB2 (Rattus norvegicus, UniProt Q9QZN9); experiment: thallium flux, HEK/GIRK cells; format: cell-based
T1 sequence (Q9QZN9 1-360): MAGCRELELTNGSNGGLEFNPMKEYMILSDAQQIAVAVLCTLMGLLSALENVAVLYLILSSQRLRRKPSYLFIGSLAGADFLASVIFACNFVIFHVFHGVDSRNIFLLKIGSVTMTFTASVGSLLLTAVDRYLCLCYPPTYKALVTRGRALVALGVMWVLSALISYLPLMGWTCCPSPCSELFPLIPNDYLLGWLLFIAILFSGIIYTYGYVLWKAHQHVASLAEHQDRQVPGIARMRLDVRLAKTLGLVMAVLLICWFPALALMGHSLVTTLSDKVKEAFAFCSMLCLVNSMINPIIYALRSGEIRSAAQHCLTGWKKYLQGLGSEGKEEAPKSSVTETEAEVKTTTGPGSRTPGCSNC
Procedure, shortened: (§1)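 HEK/GIRK cells were made to stably express the receptor by ViaFect transfection with a pIRESpuro3 construct and selected with 1 μg/mL puromycin. Cells (15,000/well) were seeded overnight at 37 °C. They were loaded with 1.2 μM Thallos-AM in HBSS/20 mM HEPES pH 7.3 for 1 h at RT. Compound or DMSO was added, then 12 mM Tl2SO4 stimulus buffer with agonist 140 s later. The 145–155 s slope was vehicle-subtracted, normalized to maximal JWH133 signal and fit with a four-parameter logistic. Triplicate, three to five experiments.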

[2] = biological target: human CB2 (Homo sapiens, UniProt P34972); experiment: thallium flux, HEK/GIRK cells; format: cell-based
Procedure, shortened: as §1

[3] = biological target: human CB1 (Homo sapiens, UniProt P21554); experiment: thallium flux, HEK/GIRK cells; format: cell-based
[4] = biological target: T2, rat CB1 (Rattus norvegicus, UniProt P20272); experiment: thallium flux, HEK/GIRK cells; format: cell-based
[5] = biological target: T1, rat CB2; experiment: [3H]CP55940 competition, HEK/GIRK membranes; format: binding
[6] = biological target: T2, rat CB1; experiment: PI hydrolysis, [3H]inositol phosphate chromatography, HEK/Gqi9 cells; format: cell-based
Procedure, shortened: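 HEK293 cells stably expressing Gqi9 were transfected with a pIRESpuro3 receptor construct and puromycin-selected. They were seeded at 1.5 X 10^5 cells/well and assayed after 48 h. Cells were labelled overnight with 0.4 μCi myo-[3H]inositol in inositol-free DMEM with 5% dialyzed FBS. Agonists were added at 5x in 50 mM LiCl/250 mM HEPES pH 7.25 for 30 min at 37 °C. Reactions were stopped with boiling EDTA pH 8.0, and [3H]inositol phosphates were resolved on Dowex AG1-X8 and scintillation counted.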

[7] = biological target: T1, rat CB2; experiment: thallium flux, HEK/GIRK cells, compound alone; format: cell-based

human CB2, sequence (P34972 whole entry): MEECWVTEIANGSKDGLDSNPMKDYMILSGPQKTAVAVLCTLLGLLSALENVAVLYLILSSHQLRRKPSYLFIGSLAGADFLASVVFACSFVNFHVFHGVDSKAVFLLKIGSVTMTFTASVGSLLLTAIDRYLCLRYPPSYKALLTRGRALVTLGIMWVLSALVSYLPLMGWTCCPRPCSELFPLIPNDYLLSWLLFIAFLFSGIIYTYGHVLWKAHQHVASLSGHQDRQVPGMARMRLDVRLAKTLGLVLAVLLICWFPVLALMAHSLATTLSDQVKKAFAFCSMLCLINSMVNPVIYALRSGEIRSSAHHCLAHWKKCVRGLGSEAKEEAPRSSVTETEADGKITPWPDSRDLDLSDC
T2 sequence (P20272 whole entry): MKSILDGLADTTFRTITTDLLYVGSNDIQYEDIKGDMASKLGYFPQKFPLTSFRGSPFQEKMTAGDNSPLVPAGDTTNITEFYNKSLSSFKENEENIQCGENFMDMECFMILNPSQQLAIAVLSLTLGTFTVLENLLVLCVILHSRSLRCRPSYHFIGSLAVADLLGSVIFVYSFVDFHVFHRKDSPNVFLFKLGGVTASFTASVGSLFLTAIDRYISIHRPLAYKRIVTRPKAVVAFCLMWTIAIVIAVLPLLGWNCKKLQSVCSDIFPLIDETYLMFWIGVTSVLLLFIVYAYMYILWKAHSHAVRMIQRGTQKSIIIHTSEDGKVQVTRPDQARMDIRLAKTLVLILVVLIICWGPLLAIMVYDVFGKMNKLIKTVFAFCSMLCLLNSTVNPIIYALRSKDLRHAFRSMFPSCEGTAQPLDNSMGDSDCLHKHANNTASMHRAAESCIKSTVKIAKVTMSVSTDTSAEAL
human CB1, sequence (P21554 whole entry): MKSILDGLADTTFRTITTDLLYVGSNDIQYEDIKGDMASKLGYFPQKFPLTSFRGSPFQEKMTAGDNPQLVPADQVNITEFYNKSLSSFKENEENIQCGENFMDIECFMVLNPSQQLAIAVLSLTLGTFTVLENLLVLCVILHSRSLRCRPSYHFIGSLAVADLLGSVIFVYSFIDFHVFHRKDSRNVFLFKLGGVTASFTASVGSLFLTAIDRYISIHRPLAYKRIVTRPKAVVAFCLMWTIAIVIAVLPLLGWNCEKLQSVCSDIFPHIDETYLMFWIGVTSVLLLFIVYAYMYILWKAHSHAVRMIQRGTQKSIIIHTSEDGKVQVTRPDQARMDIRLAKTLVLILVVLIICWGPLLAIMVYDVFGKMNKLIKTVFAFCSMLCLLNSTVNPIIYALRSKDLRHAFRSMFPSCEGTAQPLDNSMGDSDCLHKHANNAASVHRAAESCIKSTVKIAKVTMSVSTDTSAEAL

| Compound | EC50 [1] [nM] | EC50 [2] [nM] | EC50 [3] [nM] | also measured |
| --- | --- | --- | --- | --- |
| CCCCC/C=C\C/C=C\C/C=C\C/C=C\CCCC(=O)OC(CO)CO [2-AG] | 49 | 145 | – | – |
| CCCCC/C=C\C/C=C\C/C=C\C/C=C\CCCC(=O)NCCCl [ACEA, N-(2-Chloroethyl)-5Z,8Z,11Z,14Z-eicosatetraenamide] | 251 | 1700 | 60.3 | EC50 [4]: 20 nM |
| COc1ccc(C(=O)c2c(C)n(CCN3CCOCC3)c3cc(I)ccc23)cc1 [AM630] | – | – | – | IC50 [5]: 72.4 nM |
| Cc1c(Br)cn(Cc2ccc(F)cc2)c(=O)c1NC(=O)C1CCCCCC1 [EC21a] | – | – | – | EC50 [6]: 1700 nM; EC50 [7]: 100 nM |
| CCCC(C)(C)c1ccc2c(c1)OC(C)(C)[C@@H]1CC=C(C)C[C@@H]21 [JWH133] | 537 | 275 | 1230 | – |
